Sampled rows, rich in hits. Any-hit rate of the full collection: about 3.8%.
Lipid droplet: inhibitors of hepatocyte lipid droplet formation, primary screen, imaging, high-throughput imaging, BODIPY stain; inhibition, % at 6.5 µM; 240,000 compounds, 0.4% hits; AML12 mouse hepatocytes, oleate lipid droplets;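 active = lipid droplet intensity inhibited by at least 50%, with more than 500 cells counted; inconclusive = wells with under 300 cells, treated as cytotoxic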
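Technique: fluorescence imaging, 20x objective, two fields per well / Assay system: AML12 hepatocytes (mouse) / Measure: % inhibition of lipid droplet signal / Doses: 6.5 µM single-point dosing / Incubation: overnight exposure / Reagent: 100 µM oleic acid challenge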
NS3 helicase inh: inhibitors of HCV NS3 helicase, primary screen, biochemical, Cy5 molecular beacon fluorescence; Hepatitis C virus NS3 helicase; NS3 helicase DNA unwinding; inhibition, % at 10.9 µM; 290,000 compounds, 0.56% hits; AID 1800, 2009;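 active = inhibition above the mean of all tested compounds plus 3 SD, set per campaign, cut at about 35% in these data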;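 also: 0% = DMSO wells and 100% = thioflavine S control wells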
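Control set: DMSO versus 110 µM thioflavine S; Material: NS3 helicase fragment of HCV; Measured by: Cy5 fluorescence at 0 and 60 min, beacon hairpin quenching; Read-out basis: percent inhibition from t60/t0 fluorescence ratio; Times: reaction time 60 min, 25 °C; Repeats: single replicate; Compound dosing: single dose, 10.9 µM nominal final, DMSO 0.8% final.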
HSF1 inhib: HSF1 inhibitors in luciferase reporter cells, primary screen, cell-based, NIH3T3, luminescence; NIH3T3-HGL HSE-luciferase, MG132-induced, luminescence 8 h; stronger effect = lower value; activity change, negative = inhibition, % at 7.5 µM (by protocol); 300,000 compounds, 0.77% hits; AID 2098, 2009;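 active = more than half of replicate wells show activity change below -50%, luminescence cut by over half; inconclusive = some wells, but at most half, below -50%; inactive = no replicate well below -50%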;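 also: luciferase reports HSF-1 transcriptional activity via heat shock element; 0% = median of DMSO wells and -100% = zero luminescence signal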
HSP90 inh: HSP90 inhibitors, primary screen, cell lysate, luminescence; Heat shock protein HSP 90 (rabbit reticulocyte lysate; luciferase refolding); Rabbit reticulocyte lysate, luciferase refolding luminescence, 3 h; inhibition, % at 5.6 µM; 290,000 compounds, 0.91% hits; AID 1789, 2009;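 active = inhibition above the screen-wide mean plus 3 SD, computed separately per campaign, cut at about 16% in these data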;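 also: 0% = DMSO wells and 100% = 60 µM geldanamycin wells; inhibitors lower the luminescence because luciferase stays unfolded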
HSF1 activator: HSF-1 activators, primary screen, NIH3T3-HGL cells, MG132 stress, luminescence, single point; NIH3T3-HGL HSF-1 luciferase reporter, 8 h; 100% = twice DMSO control signal; activation, % at 9 µM; 300,000 compounds, 1.7% hits;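 active = mean replicate activation of at least 50% with a set share of replicates each reaching 50%; inconclusive = only one of those two conditions met; inactive = mean below 50% and too few replicates reaching it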;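 also: 0% = median of the neutral control wells and 100% = twice that signal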
* marks the source's active call; other numbers are inactive results; ? = inconclusive; nt = not tested or not shown.

SMILES	Lipid droplet	NS3 helicase inh	HSF1 inhib	HSP90 inh	HSF1 activator
CS(=O)(=O)Cc1ccc(C(=O)N2CCCC2c2cccs2)cc1 (stereo not drawn)	-2	-1	5	-1	7
O=C(Nc1cccc(/C=C/c2ccccn2)c1)c1ccc(-n2cncn2)c([N+](=O)[O-])c1	nt	nt	1	nt	-13
COc1ccc(NC(=O)c2nn(C)c(=O)c3ccccc23)cc1S(=O)(=O)Nc1ccccc1Cl	-3	0	47	2	65*
Cc1c(C(=O)Nc2nc3ccccc3[nH]2)oc2ccc(Br)cc12	-4	0	-4	-1	18
COc1ccc(C(=O)Nc2nc3c(s2)Cc2cc(OC)ccc2-3)cc1	nt	12	0	6	19
COc1ccc(N2CC(C(=O)N3CCc4ccccc43)CC2=O)cc1 (stereo not drawn)	-6	-2	3	-7	2
CCC(C)n1c(SCC(=O)NC2CCCC2)nc2ccccc2c1=O (stereo not drawn)	nt	nt	-2	nt	1
COc1ccc(CN(Cc2cc3cc(OC)c(OC)cc3[nH]c2=O)C(=O)NC2CCCCC2)cc1	-2	-1	nt	-1	nt
N#CC1CC(c2ccccc2)Nc2cc(Cl)ccc2N1 (stereo not drawn)	5	4	20	6	42
O=C(CCCSc1nc2ccccc2[nH]1)NCc1ccco1	nt	8	13	-3	68*
S=C(c1ccc(-c2ccc(Br)cc2)o1)N1CCCCC1	26	1	16	-3	62*
O=C(c1ccco1)N1CCN(c2ncnc3c(-c4ccccc4)nsc23)CC1	nt	-3	27	-4	51*
COc1cc(Cl)c(C)cc1NC(=O)COC(=O)C1=COCCO1	nt	nt	10	nt	18
COCCn1c(SCc2ccc(Cl)cc2)nc2c1c(=O)[nH]c(=O)n2C	nt	nt	17	nt	58*
CC1CCN(c2nc(N(C)c3ccccc3)nc(N)c2[N+](=O)[O-])CC1	6	1	27	-1	67*
O=C(Cn1nc(-c2ccccc2Cl)ccc1=O)Nc1ccccc1-c1ccccc1	-3	-3	14	2	53*
COc1cc(NC(=O)C2CSC3(C)CCC(=O)N23)c(OC)cc1Cl (stereo not drawn)	nt	nt	-6	nt	1
COc1cc(/C=C2/CCC/C(=C\c3cc(O)c(OC)c(Cl)c3)C2=O)cc(Cl)c1O	nt	1	168	-1	204*
COc1ccc(C(=O)N=c2sc3c(C)ccc(OC)c3n2C)cc1OC	-10	-1	42	9	62*
C=C(C)Cn1c(C)cc(C)c(S(=O)(=O)c2ccc(C)cc2)c1=O	2	-11	-4	1	-8
CC(C)c1onc(C(=O)NCCc2ccccc2)c1[N+](=O)[O-]	-1	2	11	4	61*
O=c1[nH]n(CC2COC3(CCCCC3)O2)c(=O)c2ccccc12 (stereo not drawn)	nt	8	39	-1	63*
COc1ccc(C(=O)NCCCOc2cccc(NC(C)=O)c2)cc1	13	-2	5	5	6
CCN(CC)S(=O)(=O)c1cccc(-c2nnc(SCc3nc4ccccc4s3)o2)c1	6	-6	40	1	62*
CCc1nc2nc(C)c(NS(=O)(=O)c3ccc(C)c(C)c3)c(=O)n2[nH]1	-1	15	0	-1	12
SMILES	Lipid droplet	NS3 helicase inh	HSF1 inhib	HSP90 inh	HSF1 activator
COc1ccccc1C(=O)OCCCN=C1NS(=O)(=O)c2ccccc21	-2	-6	1	4	24
O=C(Nc1ccc([N+](=O)[O-])cc1)C1C(c2ccccc2)=C1c1ccccc1	nt	6	165	-2	178*
N#Cc1c(-c2ccccc2)nc(-c2cccnc2)[nH]c1=O	14	12	-6	1	-1
Cc1ccc(CC2SC(N=C(N)N)=NC2=O)cc1 (stereo not drawn)	0	10	34	-2	81*
CCc1cc(=O)oc2cc(C)cc(OCC(=O)NC3CC3)c12	1	8	-6	4	-7
Cn1cc(NC(=O)OCc2ccc(Cl)cc2)c(C(F)(F)F)n1	10	-1	38	0	56*
O=C1C2CC=CCC2C(=O)N1c1ccc(NCCc2ccccc2F)c([N+](=O)[O-])c1 (stereo not drawn)	13	-6	37	-6	64*
COc1ccc(N2CCN(c3ncnc4c3cnn4-c3ccc(C)cc3C)CC2)cc1	1	-4	47	0	77*
O=C(N/N=C/c1cn(-c2ccccc2)nc1-c1ccc2c(c1)OCCO2)c1ccncc1	21	-8	53	0	107*
COc1ccc2c(COC(=O)CCS(=O)(=O)c3ccc(C)cc3)cc(=O)oc2c1	nt	nt	-73*	nt	-79
Cc1ccc(NC(=O)COc2ccc3c(c2)CCC3)nc1	nt	nt	15	nt	27
Cn1c(SCC(=O)NNC(=O)Nc2ccc(Cl)cc2)nnc1-c1ccccc1	21	-5	15	5	56*
Cc1ccc(NC(=O)c2cc(S(=O)(=O)N3CCOCC3)cn2C)cc1F	-4	-1	0	-5	3
O=C(/C=C/c1cccc([N+](=O)[O-])c1)NC(=S)Nc1cccc(NC(=O)c2ccccc2Cl)c1	9	-1	38	-6	61*
C#CCn1c(=NC(=O)c2ccc(S(=O)(=O)N3CCCc4ccccc43)cc2)sc2cc(S(N)(=O)=O)ccc21	-11	7	6	2	53*
O=C(CNC(=O)c1ccco1)N/N=C/c1ccc(C(=O)O)cc1	10	0	-12	3	-11
O=C(NCc1ccccc1)c1ccc2nc(N3CCOCC3)sc2c1	9	5	2	0	-11
COCCCn1c(SCC(=O)NC2CCCC2)nnc1-c1cccs1	-3	-9	7	-1	-12
CC(C)CC(=O)NC(C)C(c1cccs1)N1CCOCC1 (stereo not drawn)	-2	10	-2	0	0
COc1cccc2c1-c1c(O)cccc1C2=O	0	7	1	1	23
OCCNc1c2ccccc2nc2c(F)c(F)c(F)c(F)c12	10	9	-2	-3	-10
COc1cn(-c2ccccc2)nc1C(=O)NCc1ccc(C)cc1	7	3	8	2	12
Clc1ccc2c(c1)[C@H]1OCC[C@H]1[C@@H](c1ccco1)N2	21	24	30	1	70*
O=C1NC(c2ccc(Cl)cc2)Nc2ccccc21 (stereo not drawn)	-18	11	30	1	70*
CN(Cc1nc(-c2ccccc2)no1)C(=O)c1ccco1	nt	-3	-3	-4	-10
Nc1nonc1-n1nnc(C(=O)N/N=C/c2ccc(OCc3ccc(F)cc3)cc2)c1COc1ccccc1	-12	-7	14	-1	10

Source: PubChem
